Data on 6 compounds can be found in ChEMBL document CHEMBL1649385, “Synthesis and in vitro anti-tumor activity of new oxadiazole thioglycosides” (Eur J Med Chem, 2011).

By IC50 is commonly meant the midpoint of a concentration-inhibition curve. Low readings indicate higher potency, high ones lower potency. By LD50 is commonly meant the dose at which mortality reaches 50%.

The subject of one data set is MCF7. Briefly: Cytotoxicity against human MCF7 cells after 48 hrs by SRB assay. Conditions: MCF7, 48 h. The format is functional, cell-based. The procedure, abridged: (§1)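 SRB assay: cells seeded at 10⁴ cells/well and left 24 h to attach, then exposed to four concentrations of compound for 48 h at 37 °C, 5% CO₂. Cells fixed, washed and stained with sulforhodamine B; excess dye removed with acetic acid, bound dye taken up in Tris-EDTA and read on an ELISA reader. IC50 from surviving fraction versus concentration curves, relative to saline control.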
(Sulforhodamine B stains cellular protein and so reports cell mass.)

The next data set deals with HepG2. Kind of data set: Cytotoxicity against human HepG2 cells after 48 hrs by SRB assay. Particulars: HepG2, 48 h. The format is functional, cell-based. The procedure, abridged:
as §1

Data set [1] in a line: Acute toxicity in po dosed albino Wistar rat assessed as mortality after 24 hrs. The format is organism-based. Particulars: in vivo. The procedure, abridged: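 Male Wistar albino rats (110–115 g) were acclimated for 7 days with pellet diet and water ad libitum. Compound in DMSO was given as a single oral gavage of 500 mg/kg body weight at a fixed 0.5 mL/rat, with eight rats per group. Controls received 0.5 mL DMSO. Mortality was recorded after 24 h.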

Data set [2] in a line: Acute toxicity in albino Wistar rat assessed as mortality at 50 mg/kg, po after 24 hrs. The format is organism-based. Set-up: dose 50 mg/kg, route oral. Particulars: in vivo, read-out: Activity.

Values after ≈ are worked out from the molar mass of the structure shown.

Take `CC(C)Cc1nn(-c2ccccc2)cc1-c1nnc(S)o1`: the IC50 was 17.9 mg/L (≈ 59.6 µM) in the data set on MCF7 and 43.6 mg/L (≈ 145 µM) in the data set with HepG2. In data set [1], the LD50 at 24 h is over 500 mg/kg.

For the compound `CC(=O)OC[C@@H]1O[C@H](Sc2nnc(C)c(=O)n2/N=C\c2cn(-c3ccccc3)nc2CC(C)C)[C@@H](OC(C)=O)[C@H](OC(C)=O)[C@H]1OC(C)=O`, the IC50 in the data set on MCF7 is 20.2 mg/L (≈ 29 µM); in the data set with HepG2 it was 9.1 mg/L (≈ 13 µM).

As to `O=c1[nH]cc(F)c(=O)[nH]1` [FLUOROURACIL], the IC50 with HepG2 worked out at 25 mg/L (≈ 192 µM).

With `CSCSc1nnc(-c2cn(-c3ccccc3)nc2CC(C)C)o1`, the IC50 in the data set with MCF7 worked out at 2.67 mg/L (≈ 7.41 µM); with HepG2 it was 4.62 mg/L (≈ 12.8 µM). Moreover, in data set [2], the mortality at 24 h was 25%. In addition, the LD50 at 24 h in data set [1] was over 500 mg/kg.

Consider `CC/C(=C(\c1ccccc1)c1ccc(OCCN(C)C)cc1)c1ccccc1` [TAMOXIFEN], for which, in the data set with MCF7, the IC50 turned out to be 8.31 mg/L (≈ 22.4 µM).

For `CC(=O)OC[C@H]1O[C@@H](Sc2nnc(-c3cn(-c4ccccc4)nc3CC(C)C)o2)[C@H](OC(C)=O)[C@@H](OC(C)=O)[C@@H]1OC(C)=O`, the IC50 in the data set with MCF7 amounted to 7.1 mg/L (≈ 11.3 µM); in the data set on HepG2, 13.9 mg/L (≈ 22 µM). Moreover, the mortality at 24 h in data set [2] came to 25%. Moreover, the LD50 at 24 h in data set [1] is over 500 mg/kg.
